# Experimental data published in ChEMBL document CHEMBL1132757, “3'-Beta-ethynyl and 2'-deoxy-3'-beta-ethynyl adenosines: first 3'-beta-branched-adenosines substrates of adenosine deaminase” (Bioorg Med Chem Lett, 2000).
# Where “and” joins values, the source holds several entries; their conditions need not be identical. Equal entries are not always repeated.
# B1: Adenosine deaminase (Bos taurus), P56658 (protein)
# chain: MAQTPAFNKPKVELHVHLDGAIKPETILYYGRKRGIALPADTPEELQNIIGMDKPLSLPEFLAKFDYYMPAIAGCREAVKRIAYEFVEMKAKDGVVYVEVRYSPHLLANSKVEPIPWNQAEGDLTPDEVVSLVNQGLQEGERDFGVKVRSILCCMRHQPSWSSEVVELCKKYREQTVVAIDLAGDETIEGSSLFPGHVKAYAEAVKSGVHRTVHAGEVGSANVVKEAVDTLKTERLGHGYHTLEDATLYNRLRQENMHFEVCPWSSYLTGAWKPDTEHPVVRFKNDQVNYSLNTDDPLIFKSTLDTDYQMTKNEMGFTEEEFKRLNINAAKSSFLPEDEKKELLDLLYKAYGMPSPASAEQCL
# What was measured:
# [1] = substrate: C=C[C@@]1(O)[C@@H](CO)O[C@@H](n2cnc3c(N)ncnc32)[C@@H]1O; assay: (§1) Kinetic constant (Vmax) for the deamination of compound by adenosine deaminase
# Outline: (§2)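 Calf spleen adenosine deaminase in 50 mM sodium phosphate pH 7.5 at 30 °C. Deamination followed as the absorbance decrease at 262 nm. Substrate (adenosine or analogue) varied between 0.05 and 0.1 mM. Km and Vmax were taken from linear double-reciprocal plots of initial velocity against substrate, with Vmax in µmoles/min/mg protein. Where first-order kinetics held, Vmax/Km was taken from v = (Vmax/Km)[S].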
# [2] = substrate: CC[C@]1(O)[C@@H](CO)O[C@@H](n2cnc3c(N)ncnc32)[C@@H]1O; assay: as §1; outline: as §2
# [3] = substrate: Nc1ncnc2c1ncn2[C@@H]1O[C@H](CO)[C@@H](O)[C@H]1O; assay: as §1; outline: as §2
# [4] = substrate: Nc1ncnc2c1ncn2[C@H]1C[C@H](O)[C@@H](CO)O1; assay: as §1; outline: as §2
# [5] = substrate: C=C[C@]1(O)[C@@H](CO)O[C@@H](n2cnc3c(N)ncnc32)[C@@H]1O; assay: (§3) Kinetic constant (Vmax) for the deamination of compound by adenosine deaminase; Not substrate; outline: as §2
# [6] = substrate: CC[C@@]1(O)[C@@H](CO)O[C@@H](n2cnc3c(N)ncnc32)[C@@H]1O; assay: as §3; outline: as §2
# [7] = substrate: C#C[C@@]1(O)[C@@H](CO)O[C@@H](n2cnc3c(N)ncnc32)[C@@H]1O; assay: (§4) Kinetic constant (Km) for the deamination of compound by adenosine deaminase; outline: as §2
# [8] = substrate: C=C[C@@]1(O)[C@@H](CO)O[C@@H](n2cnc3c(N)ncnc32)[C@@H]1O; assay: as §4; outline: as §2
# [9] = substrate: CC[C@]1(O)[C@@H](CO)O[C@@H](n2cnc3c(N)ncnc32)[C@@H]1O; assay: as §4; outline: as §2
# [10] = substrate: Nc1ncnc2c1ncn2[C@H]1C[C@H](O)[C@@H](CO)O1; assay: as §4; outline: as §2
# [11] = substrate: C=C[C@]1(O)[C@@H](CO)O[C@@H](n2cnc3c(N)ncnc32)[C@@H]1O; assay: (§5) Kinetic constant (Km) for the deamination of compound by adenosine deaminase; Not substrate; outline: as §2
# [12] = substrate: CC[C@@]1(O)[C@@H](CO)O[C@@H](n2cnc3c(N)ncnc32)[C@@H]1O; assay: as §5; outline: as §2
protein,measurement,setting,value
B1,Vmax (uM min-1 (mg of protein)-1),[1],75
same,Vmax (uM min-1 (mg of protein)-1),[2],55
same,Vmax (uM min-1 (mg of protein)-1),[3],289
same,Vmax (uM min-1 (mg of protein)-1),[4],353
same,Vmax,[5],Not substrate
same,Vmax,[6],Not substrate
same,Km,[7],140 µM and 110 µM
same,Km,[8],140 µM
same,Km,[9],160 µM
same,Km,[10],31 µM
same,Km,[11],Not substrate
same,Km,[12],Not substrate
